molecular target: T1, Aurora kinase B (Homo sapiens, UniProt Q96GD4); experiment: Inhibition of aurora B kinase (unknown origin) using ATP and SB2 substrate incubated at 37 degC for 2 hrs by kinase-Glo reagent based luminescent kinase assay
In short: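 Aurora B at 300 ng/well with ATP and peptide substrate SB2 at optimized levels, DMSO below 2% by volume. Kinase activity was quantified by Kinase-Glo luminescence of the ATP remaining after the reaction. The assay was validated with 48 enzyme-containing and 48 enzyme-free wells for the Z′-factor. IC50 values were derived from this luminescent assay.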

T1 sequence (Q96GD4 whole entry): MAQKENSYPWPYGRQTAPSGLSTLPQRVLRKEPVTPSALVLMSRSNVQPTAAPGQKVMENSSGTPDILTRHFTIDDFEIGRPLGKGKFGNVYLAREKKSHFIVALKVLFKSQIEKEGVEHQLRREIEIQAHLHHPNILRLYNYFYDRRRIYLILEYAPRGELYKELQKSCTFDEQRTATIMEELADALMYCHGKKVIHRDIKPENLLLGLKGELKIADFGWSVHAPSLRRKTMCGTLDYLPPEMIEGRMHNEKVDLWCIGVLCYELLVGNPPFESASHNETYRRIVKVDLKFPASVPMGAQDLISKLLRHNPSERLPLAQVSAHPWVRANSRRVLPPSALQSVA

| IC50 | Structure (SMILES) |
| --- | --- |
| 1.8 µM | O=C(Nc1ccc(C(F)(F)F)cc1)Nc1cc2c(cc1N1CCCC1)/C(=C/c1ccc[nH]1)C(=O)N2 |
| 3.3 µM | O=C(Nc1ccc(F)cc1)Nc1cc2c(cc1N1CCOCC1)/C(=C/c1ccc[nH]1)C(=O)N2 |
| 8.2 µM | O=C(Nc1ccc(F)cc1)Nc1cc2c(cc1N1CCOCC1)/C(=C/c1ccc3c(c1)OCO3)C(=O)N2 |
| 2.5 µM | CCN(CC)c1cc2c(cc1NC(C)=O)NC(=O)/C2=C\c1ccc[nH]1 |

molecular target: T1, Aurora kinase B; experiment: Inhibition of aurora B kinase (unknown origin) at 10 uM using ATP and SB2 substrate incubated at 37 degC for 2 hrs by kinase-Glo reagent based luminescent kinase assay
In short: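 Aurora B at 300 ng/well with ATP and peptide substrate SB2 at the optimized levels. DMSO was kept below 2% by volume. Activity was read by Kinase-Glo luminescence, which measures the ATP left after the reaction.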

| inhibition | Structure (SMILES) |
| --- | --- |
| < 30% | O=C1Cc2cc(N3CCOCC3)c(NC(=O)Nc3ccc(F)cc3)cc2N1 |
| < 30% | COc1ccc(/C=C2\C(=O)Nc3cc(NC(C)=O)c(N4CCOCC4)cc32)cc1 |
| 47% | O=C(Nc1ccc(C(F)(F)F)cc1)Nc1cc2c(cc1N1CCCC1)/C(=C/c1cccs1)C(=O)N2 |
| 97% | O=C(Nc1ccc(C(F)(F)F)cc1)Nc1cc2c(cc1N1CCCC1)/C(=C/c1ccc[nH]1)C(=O)N2 |
| < 30% | CCCCCCCNC(=O)Nc1cc2c(cc1N1CCN(C(=O)OCC)CC1)/C(=C/c1ccc[nH]1)C(=O)N2 |
| 65% | O=C(Nc1ccc(F)cc1)Nc1cc2c(cc1N1CCOCC1)/C(=C/c1ccc(F)cc1)C(=O)N2 |
| < 30% | CC(=O)Nc1cc2c(cc1N1CCOCC1)/C(=C/c1ccco1)C(=O)N2 |
| < 30% | C=CCC1C(=O)Nc2cc(NC(=O)Nc3ccc(F)cc3)c(N(CCC)CCC)cc21 (stereo not given) |
| < 30% | Cc1cc(C)cc(Oc2cc3c(cc2NC(=O)Nc2ccc(OC(F)(F)F)cc2)NC(=O)C3Cc2ccccc2)c1 (stereo not given) |
| < 30% | CCCC1(C(=O)OCC)C(=O)Nc2cc(NC(=O)Nc3ccc(F)cc3)c(N3CCN(c4cccc(C)c4C)CC3)cc21 (stereo not given) |
| < 30% | CCCCC1C(=O)Nc2cc(NC(=O)Nc3ccc(F)cc3)c(N3CCOCC3)cc21 (stereo not given) |

Second part, the compound before the results:

| Structure (SMILES) | inhibition |
| --- | --- |
| CCN(CC)c1cc2c(cc1NC(C)=O)NC(=O)/C2=C\c1ccccn1 | < 30% |
| CCc1ccc(Oc2cc3c(cc2NS(=O)(=O)c2ccc(C)cc2)NC(=O)C3)cc1 | < 30% |
| C=CCNC(=S)Nc1cc2c(cc1N(CCC)CCC)/C(=C/c1ccc3c(c1)OCO3)C(=O)N2 | 31% |
| C=CCC1C(=O)Nc2cc(NC(=S)Nc3ccccc3OC)c(N(CCC)CCC)cc21 (stereo not given) | 35% |
| C=CCNC(=S)Nc1cc2c(cc1Oc1cc(C)cc(C)c1)C(Cc1ccccc1)C(=O)N2 (stereo not given) | < 30% |
| CCN(CC)c1cc2c(cc1NC(C)=O)NC(=O)/C2=C\c1cccs1 | < 30% |
| CCCC1(C(=O)OCC)C(=O)Nc2cc(NC(C)=O)c(N3CCN(c4cccc(C)c4C)CC3)cc21 (stereo not given) | < 30% |
| CCC/C=C1\C(=O)Nc2cc(NC(C)=O)c(N(CC)CC)cc21 | < 30% |
| Cc1cc(C)cc(Oc2cc3c(cc2NS(=O)(=O)c2ccc(F)cc2)NC(=O)C3Cc2ccccc2)c1 (stereo not given) | < 30% |
| CCN(CC)c1cc2c(cc1NC(C)=O)NC(=O)/C2=C\c1ccc[nH]1 | 83% |

Source: ChEMBL document CHEMBL3596117, “Identification of 3,5,6-substituted indolin-2-one's inhibitors of Aurora B by development of a luminescent kinase assay” (Bioorg Med Chem Lett, 2015)
